Data on nine compounds can be found in ChEMBL document CHEMBL1132387, “N-arylpiperazinone inhibitors of farnesyltransferase: discovery and biological activity” (J Med Chem, 1999).

The IC50 is the concentration at which inhibition is half-maximal. As usually defined, the IC90 is the concentration at which the effect reaches the 90% level. A word on the IC20: it is the concentration needed for an effect of 20%. The low end stands for an effect from little substance, the high end for a need for much substance.

The target in assay [1] is Protein farnesyltransferase (Homo sapiens, UniProt P49354+P49356). The assay can be described thus: Inhibition of [3H]FPP incorporation into recombinant human K-Ras by Farnesyltransferase. In kind it is protein-complex assay. The essentials:
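FTase-catalyzed incorporation of [³H]FPP into recombinant human K-Ras protein. IC50 is the compound concentration giving 50% inhibition of that incorporation.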

Assay [2] concerns Rat1. The assay can be described thus: Inhibition of anchorage-independent growth by 90% in human H-ras-transformed RAT1 cells in soft agar. It is filed as functional. Conditions: Rattus norvegicus. The procedure, abridged:
(§1)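 RAT1 cells transformed with human H- or K-ras were suspended in soft agar to measure colony formation. IC90 is the concentration inhibiting anchorage-independent growth by 90% relative to vehicle-treated control. Values are reported as ranges.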

The target in assay [3] is Geranylgeranyl transferase type I (Homo sapiens, UniProt P49354+P53609). The assay can be described thus: Inhibition of [3H]GGPP incorporation into recombinant human RhoA by Geranylgeranyl transferase type I. It is filed as protein-complex assay. The procedure, abridged: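 GGTase I-catalyzed incorporation of [³H]GGPP into recombinant human RhoA protein. IC50 is the concentration giving 50% inhibition.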

Assay [4] deals with Rat1. Description: Inhibition of anchorage-independent growth by 90% of human K-ras-transformed RAT1 cells in soft agar. In kind it is functional. Conditions: Rattus norvegicus. The procedure, abridged: as §1
The subject of assay [5] is Rat1. Description: Inhibition of anchorage independent growth of H-ras-transformed RAT1 cells on poly(HEMA) coated microtiter plate. It is filed as functional, cell-based. Conditions: Rattus norvegicus. The procedure, abridged:
(§2)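 Anchorage-independent growth assay: cells grown on poly(HEMA)-coated microtiter plates. IC50 is the compound concentration that inhibits 50% of cell growth.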

For assay [6], the system named is Rat1. Description: Highest concentration compatible with 80% cell survival in cultured RAT1 cells. In kind it is functional. Conditions: Rattus norvegicus. The essentials:
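Normal RAT1 cells in culture, with viability read by MTT staining. The value is the highest compound concentration compatible with 80% cell survival.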

Assay [7] has as its system DLD-1. The assay can be described thus: Concentration required to inhibit growth of human tumor DLD1 cell line on poly(HEMA) coated microtiter plate. It is filed as functional, cell-based. The essentials: as §2
Assay [8] has as its system MCF7. Description: Concentration required to inhibit growth of human tumor MCF-7 cells line on poly(HEMA) coated microtiter plate. It is filed as functional, cell-based. The essentials:
as §2

In assay [9] the test system is Mus musculus. Description: Tumor growth inhibition against subcutaneously injected H-ras-Rat1 cells in female nude mice after continuous infusion of 14 mg/kg/day. It is filed as functional. Conditions: route subcutaneous. The procedure, abridged:
(§3)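 Female nude mice were injected subcutaneously with H- or K-ras-transformed RAT1 cells. Treatment began 24 h later with vehicle (50% DMSO/water) or compound, n = 8–10, for about 14 days. Dosing was once-daily subcutaneous injection or continuous sc infusion by implanted Alzet osmotic pump. Tumor growth inhibition is relative to vehicle controls.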

Assay [10] deals with Mus musculus. The assay can be described thus: Tumor growth inhibition against subcutaneously injected H-ras Rat1 cells in female nude mice after continuous infusion of 1.4 mg/kg/day. It is filed as functional. Conditions: route subcutaneous. The procedure, abridged: as §3
Assay [11] concerns Rat1. Description: Inhibition of anchorage-independent growth by 90% in human K-ras-transformed RAT1 cells in soft agar. Conditions: Rattus norvegicus. It is filed as functional. The essentials: as §1

Where “and” joins values, the source holds several entries; their conditions need not be identical. Equal values may be shown once.

For `C[C@@H]1CN(c2cccc(Cl)c2)C(=O)CN1Cc1cncn1Cc1ccc(C#N)cc1`, the IC50 in assay [1] amounted to 80 nM.

For the compound `CCCC[C@H]1CN(C(=O)c2cccc3ccccc23)CCN1Cc1c[nH]cn1`, the IC50 in assay [1] was 7300 nM.

With `C[C@H]1CN(c2cccc(Cl)c2)C(=O)CN1Cc1cncn1Cc1ccc(C#N)cc1`, the IC50 in assay [1] came out at 9 nM.

Take `CCCC[C@H]1CN(C(=O)c2cccc3ccccc23)CCN1Cc1cncn1Cc1ccc(C#N)cc1`: the half-inhibitory concentration (IC50) in assay [1] stood at 21 nM.

Take `CCCC[C@H]1CN(C(=O)c2cccc3ccccc23)CCN1C[C@@H](N)S`: the IC50 in [1] is 1 nM.

Turning to `CCCC[C@H]1CN(C(=O)c2cccc3ccccc23)CCN1Cc1cncn1Cc1ccccc1`, in assay [1], the IC50 came out at 495 nM.

As to `CCCC[C@H]1CN(c2cccc(C)c2C)C(=O)CN1Cc1cncn1Cc1ccc(C#N)cc1`, the figures for the IC50 in assay [1], in assay [3] and in assay [5] were 0.44 nM, 10000 nM and 28 nM, respectively. The results for the IC90 in assay [2] and in assay [4] were 100 nM and 2500 nM, respectively. This compound also came in with an IC20 in assay [6] of 25000 nM.

Consider `CCS(=O)(=O)C[C@@H]1CN(c2cccc(Cl)c2)C(=O)CN1Cc1cncn1Cc1ccc(C#N)cc1`, for which the IC50 in assay [7] is 1500 nM; in [8], 5 nM; in assay [1], 0.18 nM; in [3] it was > 100000 nM; in [5], 8 nM. Moreover, the Tumor growth inhibition in assay [9] is 100% and 60%; in assay [10], 73%. Moreover, the IC90 is 30 nM in assay [2] and 1000 nM in assay [11]. In addition, in [6], the IC20 was > 100000 nM.

`CCCC[C@H]1CN(c2cccc(Cl)c2)C(=O)CN1Cc1cncn1Cc1ccc(C#N)cc1`: in assay [1], the IC50 is 0.11 nM.
